This is an account of results in ChEMBL document CHEMBL4513216, “Probing the Open Global Health Chemical Diversity Library for Multistage-Active Starting Points for Next-Generation Antimalarials” (ACS Infect Dis, 2020).

SMILES strings stand for the structures.

A short description of this data set: Toxicity liver stage against HepG2, at 10uM. As to conditions: human, HepG2-A16-CD81EGFP cells; read-out: INHIBITION
The arrangement: test concentration 10 uM, cell line HepG2-A16-CD81EGFP. It counts as cell-based. In outline: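 Uninfected HepG2-A16-CD81EGFP cells, 3 × 10^3 per well, 1536-well, plated on prespotted compound at 10 μM final, parasite-free screening media added to match infected plates; puromycin 10 μM positive, DMSO 0.5% negative; run in parallel with 48 h PbLuc assay at 37 °C, 5% CO2; viability by CellTiter-Glo luminescence, normalized to controls.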
Consider `N#Cc1cc2c(nc1SCc1cc(O)nc(O)n1)CCCC2`, for which the cytotoxicity at 10 µM is -3.94%.
With `Cc1ncc2c(n1)CN(Cc1nnc(Cc3ccccc3)o1)CC2`, the cytotoxicity at 10 µM was found to be 1.13%.
Consider `CC(OCC1CC1)C(=O)N1CCCN(c2ncccc2C#N)CC1` (stereo unspecified), for which the cytotoxicity at 10 µM was -11.6%.
With `CNC(=O)COC1COC2(CCN(c3ccc(C)nn3)CC2)C1` (stereo unspecified), the cytotoxicity at 10 µM was -0.419%.
Consider `CCC(C)NS(=O)(=O)Cc1cccc(NC(=O)C(C)C)c1` (stereo unspecified), for which the cytotoxicity at 10 µM was 5.36%.
In the case of `Cc1cc(CN2C[C@@H]3COC[C@]3(COCc3csc(C)n3)C2)no1`, the cytotoxicity at 10 µM was determined as 1.17%.
Turning to `CCCS(=O)(=O)N1CCOC2(CCCN(c3ncc(F)cn3)C2)C1` (stereo unspecified), the cytotoxicity at 10 µM was 8.22%.
On to `CCN(CC)S(=O)(=O)NC(=O)c1cc(C)n(-c2ccccc2)n1`, for which the cytotoxicity at 10 µM is -9.68%.
For `CCS(=O)(=O)N1Cc2c(Cn3cccc3)nn(C(C)C)c2C1`, the cytotoxicity at 10 µM is 13.6%.
For the compound `CC(C)=CCNC1CCCN(c2ccc(C)nn2)C1` (stereo unspecified), the cytotoxicity at 10 µM was determined as 5.23%.
Regarding `CC(C)CN1CC(O)CN(S(=O)(=O)c2ccc(F)cc2)CC1=O` (stereo unspecified), the cytotoxicity at 10 µM is 2.99%.
To `CCNC(=O)C1CCCN(c2cccc(C(F)(F)F)n2)C1` (stereo unspecified) belongs 3.4%; to `COc1ccc(CN(C)Cc2cccc(C#N)c2)c(OC)c1`, -4.48%.
For `CC(=O)N1CCCN(C(=O)Cc2c(C)nc(C)[nH]c2=O)CC1`, the cytotoxicity at 10 µM was -8.28%.
As for `CN(C(=O)Cn1nc(-c2ccccc2)ccc1=O)C1CCS(=O)(=O)C1` (stereo unspecified), the figure is 1.82%.
Consider `O=C(NC1CC1)[C@@H]1CN(Cc2ccc3c(c2)OCO3)C[C@H]2OCC[C@H]21`, for which the cytotoxicity at 10 µM is -1.79%.
Regarding `Cc1nc(C(=O)N2CC[C@@]3(C[C@@H](NS(C)(=O)=O)CCO3)C2)cs1`, the cytotoxicity at 10 µM was -66%.
For the compound `Cc1ccc(S(C)(=O)=O)cc1C(=O)NS(C)(=O)=O`, the cytotoxicity at 10 µM was -11.4%.
On to `Cc1nc2c(c(NCc3ccccc3)n1)CCN(C(=O)C1CCC1)CC2`, for which the cytotoxicity at 10 µM amounted to 14.3%.
For `COCCC(Cc1cccc(Br)c1)C(N)=O` (stereo unspecified), the cytotoxicity at 10 µM stood at 8.42%.
As for `O=C(NCc1ccco1)[C@@]12CCO[C@@H]1CCN(c1ncccn1)C2`, the figure is 0.864%; as for `Cc1ccc([C@@H]2CN(S(=O)(=O)N(C)C)C[C@H]2N(C)C)cc1`, 2.47%.
Consider `C=c1ccoc1=C1NN=C(CNCCn2cc(C)cn2)O1`, for which the cytotoxicity at 10 µM is 1.12%.
With `O=C(c1cccnc1)N1C[C@@H](c2ccccc2)[C@@]2(CCNC2=O)C1`, the cytotoxicity at 10 µM was -6.23%.
`CC(=O)N1N=C(c2ccco2)OC1C(=O)NCC(C)C` (stereo unspecified): the cytotoxicity at 10 µM was -5.31%.
With `CCOc1ccccc1OC1CCN(C(=O)c2[nH]nc(C)c2Br)CC1`, the cytotoxicity at 10 µM was -8.75%.
To `Cc1cccc(-c2nccnc2C2CCN(C)CC2)c1C` belongs 2.14%; to `CC(C)Oc1cccc(C(=O)C2CCCN(C(=O)c3ccoc3)C2)c1` (stereo unspecified), 1.43%; to `COCCN1CCC(Nc2c(F)cc(C#N)cc2F)CC1`, -5.41%.
Take `Fc1ccccc1C1NCCc2cc3c(cc21)OCCO3` (stereo unspecified): the cytotoxicity at 10 µM was -10.2%.
Take `Cc1cnn(CCNCc2ccc(OCC(N)=O)cc2)c1`: the cytotoxicity at 10 µM is -0.86%.
On to `CO[C@@H]1CC[C@H]2[C@H]1OCCN2Cc1ccccn1`, for which the cytotoxicity at 10 µM turned out to be 1.06%.
As for `CN(C)C(CNS(=O)(=O)c1ccc(F)cc1F)c1cccn1C` (stereo unspecified), the figure is -13.9%.
Consider `CC(=O)N(C)CC(=O)Nc1ccc(C)cc1OCc1ccccc1`, for which the cytotoxicity at 10 µM came out at 2.22%.
Turning to `Cc1nc(-n2nc(C3CC3)cc2NC(=O)C(C)C)[nH]c(=O)c1C`, the cytotoxicity at 10 µM worked out at 54.5%.
As for `CC(NC(=O)NC1CC1)c1nc(-c2ccccc2)cs1` (stereo unspecified), the figure is -5.83%.
As to `O=C(NC[C@H]1OC[C@@H](NC2CCCCC2)[C@@H]1O)Nc1ccccc1`, the cytotoxicity at 10 µM is -11.6%.
Regarding `NC(=O)CN1CCCN(C(=O)c2ccn(-c3ccccc3)n2)CC1`, the cytotoxicity at 10 µM was -1.61%.
Regarding `O=C1CC(C(=O)Nc2nnc(-c3ccoc3)[nH]2)c2ccccc2N1` (stereo unspecified), the cytotoxicity at 10 µM came to 0.841%.
`c1ccc(-n2nnnc2CN2CCCC(Cn3cncn3)C2)cc1` (stereo unspecified): the cytotoxicity at 10 µM is 0.962%.
As for `COc1ccc(-c2ncccc2C(=O)N2C[C@@H]3CC[C@H]2C3)cn1`, the figure is 6.42%; as for `Cc1ccc(CN2CCC3(CC2)C(=O)N(C)c2ccccc23)s1`, -5.68%.
As for `O=C1[C@H]2CN(Cc3ccco3)C[C@H]2CN1c1cncnc1`, the cytotoxicity at 10 µM was -3.64%.
With `COCC1c2c(cnn2C)CCN1Cc1ccoc1` (stereo unspecified), the cytotoxicity at 10 µM was -10.8%.
As for `COc1cccc2c1ccn2CCNC(=O)CC(C)C`, the figure is 4.38%; as for `CCN(CC)S(=O)(=O)NCCc1cc(C)ccc1OC`, -2.64%; as for `CN(Cc1ccccn1)C1CCC[C@@H]2CN(CC3CC3)C[C@H]12` (stereo partly specified), -113%.
For the compound `COc1cc(N2CC[C@H](O)[C@@H]2Cc2cccnc2)ncn1`, the cytotoxicity at 10 µM was -71.8%.
To `O=C(CNC(=O)c1cnc2ccccc2c1O)NCCCn1ccnc1` belongs -5.28%; to `O=C(COc1coc(CN2CCCCC2)cc1=O)c1ccccc1`, 8.44%.
In the case of `COCCn1cc(-c2cc(C(=O)N3CCCC3)c3ccccn23)nc1C`, the cytotoxicity at 10 µM was determined as 8.61%.
Take `CCN1C[C@@H]2CN(Cc3cccs3)C[C@@H]2C1=O`: the cytotoxicity at 10 µM was -3.19%.
To `Cc1ncsc1CN1C[C@@H]2COC[C@]2(C(=O)NCc2cccnc2)C1` belongs -106%; to `COCCC1(CO)CCCN(Cc2ccc(C(F)(F)F)cc2)C1` (stereo unspecified), -153%.
As to `CC(NC(=O)NCCOc1ccc(Cl)cc1)c1nncn1C` (stereo unspecified), the cytotoxicity at 10 µM is -8.47%.
With `c1cnc(N2CCOC3(CCN(CC4CCCCC4)CC3)C2)nc1`, the cytotoxicity at 10 µM was determined as 0.256%.
As to `CC1(C)CC(CN2CCC3(CCC(=O)N(CCO)C3)CC2)CCO1` (stereo unspecified), the cytotoxicity at 10 µM is 18%.
As for `O=C(COc1cccnc1)N1CCOC(C(F)(F)F)C1` (stereo unspecified), the cytotoxicity at 10 µM was -11.5%.
As for `c1ccc(CN2CC[C@@H]3O[C@H](COCc4ccncc4)CC[C@@H]32)nc1`, the cytotoxicity at 10 µM is 3.5%.
`Cc1ccc(C(=O)Nc2cc(C(N)=O)ccc2CN(C)C)cc1Cl`: the cytotoxicity at 10 µM was 18.5%.
With `COc1cc2ccn(CCS(C)(=O)=O)c(=O)c2cc1F`, the cytotoxicity at 10 µM was found to be 18.5%.
As for `Cn1ccc(CN2CCCC(CNS(C)(=O)=O)C2)cc1=O` (stereo unspecified), the cytotoxicity at 10 µM is 9.31%.
For the compound `Cc1noc(C)c1CCC(=O)NC(C)c1nnc2n1CCCCC2` (stereo unspecified), the cytotoxicity at 10 µM was -1.18%.
Regarding `Fc1cnc(N2C[C@@H](OCC3CCOCC3)[C@H]3OCCC[C@H]32)nc1`, the cytotoxicity at 10 µM came out at 10.5%.
As for `O=C1Nc2ccccc2C12CCN(Cc1ccccn1)CC2`, the figure is -3.45%; as for `CCn1ccc(NS(=O)(=O)c2cccc(CSC)c2)n1`, 10.4%; as for `CCS(=O)(=O)N1CC(=O)N(Cc2ccccc2OC)CC(O)C1` (stereo unspecified), -95.5%.
To `COc1ccccc1-c1nc(C(=O)N(C)C)n2ccncc12` belongs 12.6%; to `Cc1cc(C2CCCN(C(=O)COc3ccc(F)cc3)C2)n[nH]1` (stereo unspecified), 3.59%; to `Cc1nn(C)c(N(C)C)c1CNCc1ccccc1Cn1cncn1`, 3.85%.
For `Cc1ncsc1CCN(C)C1CCN(c2ncnc3[nH]cnc23)CC1`, the cytotoxicity at 10 µM was -39%.
Consider `CN1CCOC(CNCc2cccc(OCC(F)(F)F)c2)C1` (stereo unspecified), for which the cytotoxicity at 10 µM was -6.44%.
On to `O=C(c1cccnc1)N1CCC2(CCN(C(=O)N3CCCC3)CC2)C1`, for which the cytotoxicity at 10 µM was -103%.
Take `Cc1ccc(C2(O)CCN(Cc3nnc(-c4cccnc4)o3)CC2)nc1`: the cytotoxicity at 10 µM is -7.77%.
As for `COc1cnc(N2C[C@H](CO)C[C@H](CN3CCOCC3)C2)nc1`, the figure is -8.11%; as for `COc1ccc(-n2cc3nc(N)[nH]cc-3c2=O)cc1Cl`, 17.7%; as for `CCS(=O)(=O)N1CC(c2nc(-c3ccncc3)no2)C1`, -5.86%.
On to `CC(Cn1ccnc1)NC(=O)N1CCN(Cc2ccco2)CC1` (stereo unspecified), for which the cytotoxicity at 10 µM is -2.07%.
As to `CC(C(=O)NCCCN1CCOCC1)n1cncn1` (stereo unspecified), the cytotoxicity at 10 µM came to 1.4%.
With `O=C(c1cccnc1O)N1CCC(COc2ccccc2)CC1`, the cytotoxicity at 10 µM came to 9.53%.
For `CC(Cn1cccn1)NC(=O)NCc1cccnc1OC(C)C` (stereo unspecified), the cytotoxicity at 10 µM is -9.44%.
With `CC(c1ccccc1)N1CCC(NC(=O)CCc2ccsc2)CC1` (stereo unspecified), the cytotoxicity at 10 µM was 0.91%.
To `Cc1ccc(C(=O)N2CCn3cnc(COCC4CC4)c3C2)cn1` belongs 4.03%; to `Fc1ccc(OCc2noc(CN3CCc4cncnc4C3)n2)cc1`, 2%; to `CSCCC(=O)N1C[C@H](Nc2ccnc(C)n2)[C@@H](C(C)C)C1`, -1.13%.
Turning to `COc1ccccc1CN(C)C(=O)CN1C(=O)OC[C@@H]1c1ccccc1`, the cytotoxicity at 10 µM was -43.6%.
To `Cc1nc(CN2CCC3(CC2)CC(c2cccnc2)C(=O)N3C)cs1` (stereo unspecified) belongs 9.95%.
Turning to `CN1CCCC(c2cccc(-c3ccccc3F)n2)C1` (stereo unspecified), the cytotoxicity at 10 µM turned out to be 2.58%.
Take `O=C(NCC1CCOC1)c1ccc(OCC(F)(F)F)nc1` (stereo unspecified): the cytotoxicity at 10 µM is -5.64%.
To `O=C(Cc1ccsc1)NCCc1ccoc1` belongs 5.5%; to `O=C(Cc1c[nH]c2ccccc12)N1CCN(C(=O)c2ccoc2)CC1`, -2.15%.
On to `COCC1CC2(CCNCC2)CN1Cc1csc(C)n1` (stereo unspecified), for which the cytotoxicity at 10 µM came to 5.77%.
As for `O=C(Cc1cccc(F)c1)NCCCNC(=O)c1cccc(O)c1`, the figure is 1.06%.
As to `O=C(O)c1ccccc1-n1cnc(CN2CCc3ccccc32)c1`, the cytotoxicity at 10 µM amounted to 11.7%.
For `CC(C)Cn1cncc1CNC1CCCNC1` (stereo unspecified), the cytotoxicity at 10 µM was -0.391%.
Turning to `O=C(NC1CC1)c1cc(C(F)(F)F)cc(C(=O)NC2CC2)n1`, the cytotoxicity at 10 µM came to 9.97%.
